# Tests used:
# [1] = test system: Botrytis cinerea; test: Antifungal activity against logarithmic phase of Botryotinia fuckeliana ATCC 48339 assessed as growth inhibition at 100 ug/ml measured at 5 days post-drug treatment; assay type: functional; conditions: ATCC 48339, 120 h, read-out: GI
# In short: (§1)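 Log-phase mycelium (from 10 mm stationary-phase disks grown on cellophane over PDA, pH 5.6, 26 ± 1 °C) moved to PDA with compound added from DMSO stock at 45 °C. Final concentrations were 10, 50 or 100 µg mL^-1, with 0.1% DMSO in test and control media. Colony diameter was read daily for 5 days, in triplicate, as % of untreated control.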
# [2] = test system: Globisporangium ultimum; test: Antifungal activity against logarithmic phase of Pythium ultimum ATCC 58812 assessed as growth inhibition at 100 ug/ml measured at 5 days post-drug treatment; assay type: functional; conditions: ATCC 58812, 120 h, read-out: GI; in short: as §1
# [3] = test system: Pyricularia grisea; test: microbe, parasite or virus in culture; assay type: functional; conditions: ATCC 64413, 120 h, read-out: GI
# [4] = test system: Botrytis cinerea; test: Antifungal activity against logarithmic phase of Botryotinia fuckeliana ATCC 48339 assessed as growth inhibition at 10 ug/ml measured at 5 days post-drug treatment; assay type: functional; conditions: ATCC 48339, 120 h, read-out: GI; in short: as §1
# [5] = test system: Botrytis cinerea; test: Antifungal activity against logarithmic phase of Botryotinia fuckeliana ATCC 48339 assessed as growth inhibition at 50 ug/ml measured at 5 days post-drug treatment; assay type: functional; conditions: ATCC 48339, 120 h, read-out: GI; in short: as §1
# [6] = test system: Pyricularia grisea; test: microbe, parasite or virus in culture; assay type: functional; conditions: ATCC 64413, 120 h, read-out: GI; remark: listed apart in the source
# [7] = test system: Pyricularia grisea; test: microbe, parasite or virus in culture; assay type: functional, organism-based; conditions: ATCC 64413, 120 h
# [8] = test system: Globisporangium ultimum; test: Antifungal activity against logarithmic phase of Pythium ultimum ATCC 58812 assessed as growth inhibition at 50 ug/ml measured at 5 days post-drug treatment; assay type: functional; conditions: ATCC 58812, 120 h, read-out: GI; in short: as §1
# [9] = test system: Globisporangium ultimum; test: Antifungal activity against logarithmic phase of Pythium ultimum ATCC 58812 assessed as growth inhibition at 10 ug/ml measured at 5 days post-drug treatment; assay type: functional; conditions: ATCC 58812, 120 h, read-out: GI; in short: as §1
# [10] = test system: Pyricularia grisea; test: microbe, parasite or virus in culture; assay type: functional; conditions: ATCC 64413, 120 h, read-out: GI; remark: listed apart in the source
# [11] = test system: Globisporangium ultimum; test: Antifungal activity against logarithmic phase of Pythium ultimum Trow ATCC 58812 assessed as growth inhibition measured at 5 days post-drug treatment; assay type: functional, organism-based; conditions: ATCC 58812, 120 h
# In short: (§2)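 Log-phase mycelium grown on cellophane over PDA (pH 5.6, 26 ± 1 °C) moved to PDA containing compound at 10, 50 and 100 µg mL^-1 final, with 0.1% DMSO in test and control media. Colony diameter was measured daily for 5 days, in triplicate, relative to untreated controls. IC50 came from curves of activity (%) versus log inhibitor concentration.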
# [12] = test system: Botrytis cinerea; test: Antifungal activity against logarithmic phase of Botryotinia fuckeliana ATCC 48339 assessed as growth inhibition measured at 5 days post-drug treatment; assay type: functional, organism-based; conditions: ATCC 48339, 120 h; in short: as §2
Compound,inhibition of growth at 100 µg/mL [1] [%],inhibition of growth at 100 µg/mL [2] [%],inhibition of growth at 50 µg/mL [3] [%],inhibition of growth at 10 µg/mL [4] [%],inhibition of growth at 50 µg/mL [5] [%],inhibition of growth at 100 µg/mL [6] [%],IC50 [7] [µM],inhibition of growth at 50 µg/mL [8] [%],inhibition of growth at 10 µg/mL [9] [%],inhibition of growth at 10 µg/mL [10] [%],IC50 [11] [µM],IC50 [12] [µM]
CCCCNC(=S)Nc1[nH]ncc1C(=O)OCC,32.4,10.4,8.6,4.7,15.1,10,–,–,–,–,–,–
CCOC(=O)c1cn[nH]c1NC(=S)Nc1ccccc1Cl,36,70,60.9,4.3,30.9,67,48,68.7,66.5,48.7,–,–
Cc1c(C(=O)O)c(C(=O)NC(C)(C)C)nn1-c1ccccc1,60.5,83.4,3.8,39.5,43.1,13.9,–,82.3,12.1,0.6,79,–
Cc1c(C(=O)O)c(C(=O)NC(C)(C)C)nn1C,61.9,41.3,4.1,–,9.6,5.8,–,12.5,–,0.9,–,–
COC(=O)N(OC)c1ccccc1COc1ccn(-c2ccc(Cl)cc2)n1 [PYRACLOSTROBIN],–,100,–,–,–,–,–,100,100,–,< 10,–
CCNC(=S)Nc1[nH]ncc1C(=O)OCC,–,20,18.1,–,–,28.9,–,–,–,13.8,–,–
CCOC(=O)c1cn[nH]c1NC(=S)NCc1ccccc1,32,38.3,35.6,0,26,41.4,–,34.6,3.7,15.8,–,–
Cc1c(C(=O)O)c(C(=O)NC2CC2)nn1C,19.8,11.4,4.3,3,9.9,8.6,–,6.6,–,–,–,–
CCOC(=O)c1cn[nH]c1NC(=S)NC1CCCCC1,–,63.9,26.7,–,–,36,–,59,44.4,29.8,–,–
O=C(Nc1ccccc1)c1ccccc1I [BENODANIL],97.6,–,–,6.3,91.2,–,–,–,–,–,–,66
O=c1c2cn[nH]c2[nH]c(=S)n1-c1ccc(Cl)cc1,31.7,37.8,–,–,–,–,–,12.2,1.7,–,–,–
COC(=O)c1c(C(=O)NC2CC2)nn(C)c1C,3.2,7.7,–,–,4,3.4,–,4.3,4.8,–,–,–
CCOC(=O)c1cn[nH]c1NC(=S)Nc1cccc(Cl)c1,76.2,60.8,18,56,56.8,26,–,38.1,32.9,16.6,–,31
CCOC(=O)c1cn[nH]c1NC(=S)Nc1cccc(C(F)(F)F)c1,23.2,28,46.3,–,–,51,224,24.2,23,29.4,–,–
CCOC(=O)c1c[nH]nc1N=C(S)Nc1ccc(Cl)cc1,46.2,61.5,33.6,–,21,36.7,–,52.9,38,21.4,–,–
CCn1c(=S)[nH]c2[nH]ncc2c1=O,–,–,3.6,–,–,4.1,–,–,–,–,–,–
O=c1c2cn[nH]c2[nH]c(=S)n1-c1ccc(Br)cc1,–,61.8,18,–,–,20,–,22.5,–,–,–,–
Cc1[nH]nc(C(=O)NC2CC2)c1C(=O)O,19.2,39.9,5.9,–,10.6,9,–,32.9,3.2,3.6,–,–
O=c1c2cn[nH]c2[nH]c(=S)n1Cc1ccccc1,31.9,78,23.4,13.5,23.4,44.4,–,64.6,44.1,0.5,66,–
Cc1cccc2sc3nncn3c12 [TRICYCLAZOLE],–,–,24,–,–,62,474,–,–,0,–,–
O=c1c2cn[nH]c2[nH]c(=S)n1-c1cccc(C(F)(F)F)c1,7.2,57.8,1.4,0.5,1,4.1,–,34.5,17.2,–,–,–
O=c1c2cn[nH]c2[nH]c(=S)n1-c1ccccc1Cl,66.2,–,–,40,63.8,–,–,–,–,–,–,83
COC(=O)c1c(C(=O)O)nn(C)c1C,3.3,–,–,–,–,8.4,–,–,–,–,–,–
CCOC(=O)c1cn[nH]c1NC(=S)Nc1ccc(Br)cc1,16.3,3.1,27.1,–,–,27.2,–,2,–,16.1,–,–
CCOC(=O)c1cn[nH]c1NC(=S)Nc1ccc([N+](=O)[O-])cc1,37.9,63.4,15.6,13.2,33,17.7,–,36,27.2,13,–,–
Cc1onc(C(=O)NC(C)(C)C)c1C(=O)O,18.2,40.2,–,4.3,13.3,–,–,15.8,9.7,–,–,–
O=c1c2cn[nH]c2[nH]c(=S)n1-c1ccc([N+](=O)[O-])cc1,2.1,13.7,–,–,–,–,–,8.7,4.6,–,–,–
Cc1onc(C(=O)NC2CC2)c1C(=O)O,–,53.5,2.3,3.8,–,8.97,–,46.6,46,–,–,–
Cc1c(C(=O)O)c(C(=O)NC(C)(C)C)nn1-c1c(Cl)cc(C(F)(F)F)cc1Cl,27.5,54.7,20.6,17.3,22.6,24.4,–,37.9,1.9,–,–,–
O=c1c2cn[nH]c2[nH]c(=S)n1-c1cccc(Cl)c1,27.3,10.8,1,–,8.5,5,–,4.1,2.2,–,–,–
